Results taken from ChEMBL document CHEMBL1126202, “Dual-action penems and carbapenems” (J Med Chem, 1992).
≈ marks a conversion by molar mass, not a printed value.

What was measured:
[1] = Stability in pH 7.4 phosphate buffer at 37 degree C.; type: physicochemical
In short: (§1)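 Compounds were held in pH 7.4 phosphate buffer at 37 °C and monitored by reverse-phase HPLC on a PRP-1 column with UV detection at 275–286 nm. The mobile phase was 0.01 M tetradecyltrimethylammonium bromide in pH 8.2 phosphate/acetonitrile. Product-peak decline was followed to at least 50%, and half-life was taken from semilogarithmic plots.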

[2] = test system: Bacteroides thetaiotaomicron; experiment: (§2) In vitro antibacterial activity against Bacteroides thetaiotaomicron 62B; type: functional
In short: (§3)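 Anaerobic MICs were determined in microtiter plates in Schaedler's broth supplemented with coenzyme I and hemin. Incubation was under an oxygen-free hydrogen-carbon dioxide atmosphere.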

Bacteroides fragilis [3] = experiment: In vitro antibacterial activity against Bacteroides fragilis F117A; type: functional
In short: (§4)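 MIC by broth dilution in microtiter plates, run in an oxygen-free hydrogen–carbon dioxide atmosphere. Medium: Schaedler's broth with coenzyme I and hemin added.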

Clostridium perfringens = experiment: In vitro antibacterial activity against Clostridium perfringens 13424; type: functional; in short: as §4
Bacteroides fragilis [4] = experiment: In vitro antibacterial activity against bacteroides fragilis S2; type: functional
In short: (§5)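 Anaerobic MIC, run in microtiter plates in Schaedler's broth supplemented with coenzyme I and hemin. Incubated in an oxygen-free hydrogen–carbon dioxide atmosphere.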

Escherichia coli [5] = experiment: In vitro antibacterial activity against Escherichia coli 25922; type: functional
In short: (§6)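 MIC was determined by agar dilution on Mueller-Hinton agar. Serial 2-fold aqueous dilutions were diluted 10-fold in agar to give final concentrations of 128 to 0.0156 μg/mL. Plates were inoculated by Steers replicator with overnight broth cultures diluted 100-fold.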

Escherichia coli [6] = experiment: In vitro antibacterial activity against Escherichia coli 257; type: functional
Escherichia coli [7] = experiment: In vitro antibacterial activity against Escherichia coli TEM-1 (constitutive beta-lactamase producer); type: functional; in short: as §6
Enterobacter cloacae = experiment: In vitro antibacterial activity against enterobacter cloacae P99 (constitutive beta-lactamase producer); type: functional; in short: as §6
Klebsiella pneumoniae [8] = experiment: In vitro antibacterial activity against klebsiella pneumoniae A; type: functional
In short: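 Agar-dilution MIC on Mueller-Hinton agar. Serial 2-fold dilutions were made in water, giving final agar concentrations of 128 to 0.0156 μg/mL. Inoculum was an overnight broth culture diluted 100-fold, applied with a multipoint replicator.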

Proteus mirabilis [9] = experiment: (§7) In vitro antibacterial activity against Proteus mirabilis 90; type: functional
In short: (§8)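 Proteus MICs were determined by agar dilution on Mueller-Hinton agar containing 3% agar. Serial 2-fold dilutions gave final concentrations of 128 to 0.0156 μg/mL. Plates were replicator-inoculated with 100-fold-diluted overnight broth cultures.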

Pseudomonas aeruginosa [10] = experiment: (§9) In vitro antibacterial activity against Ps. aeruginosa 18SH (constitutive beta-lactamase producer); type: functional; in short: as §6
Pseudomonas aeruginosa [11] = experiment: In vitro antibacterial activity against Pseudomonas aeruginosa 8780; type: functional; in short: as §6
Proteus vulgaris = experiment: In vitro antibacterial activity against proteus vulgaris ATCC 6380 (constitutive beta-lactamase producer); type: functional; in short: as §8
Staphylococcus aureus [12] = experiment: In vitro antibacterial activity against Staphylococcus aureus 67(methicillin resistant); type: functional
In short: (§10)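 MIC by agar dilution on Mueller-Hinton agar. Compounds were serially 2-fold diluted in water, final 128 to 0.0156 μg/mL in agar. Inoculum: overnight broth culture diluted 100-fold, applied with a Steers replicator.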

Staphylococcus aureus [13] = experiment: (§11) In vitro antibacterial activity against Staphylococcus aureus 753 (constitutive beta-lactamase producer); type: functional; in short: as §10
Streptococcus pyogenes = experiment: In vitro antibacterial activity against Streptococcus pyogenes 4; type: functional
In short: (§12)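 Streptococcal MICs were determined by agar dilution on brain heart infusion agar supplemented with 20 units/mL bovine liver catalase. Final concentrations were 128 to 0.0156 μg/mL from 2-fold dilutions. Inocula were overnight broth cultures diluted 100-fold, applied by Steers replicator.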

Serratia marcescens [14] = experiment: In vitro antibacterial activity against serratia marcescens SM (constitutive beta-lactamase producer); type: functional; in short: as §6
Staphylococcus aureus [15] = experiment: In vitro antibacterial activity against staphylococcus aureus smith; type: functional; in short: as §6
Streptococcus pneumoniae [16] = experiment: In vitro antibacterial activity against streptococcus pneumoniae 6301; type: functional; in short: as §12
Citrobacter freundii [17] = experiment: In vitro antibacterial activity against citrobacter freundii BS-16 (constitutive beta-lactamase producer); type: functional; in short: as §6
Clostridioides difficile [18] = experiment: In vitro antibacterial activity against Clostridium difficile 701; type: functional
Escherichia coli [19] = experiment: Effect on replication DNA biosynthesis in Escherichia coli H560 (permeabilised cells).; type: functional, organism-based
In short: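 Toluene-permeabilized E. coli H560 cells were used. Replicative DNA synthesis was measured as ATP-dependent [3H]thymidine incorporation into trichloroacetic acid-insoluble material. IC50 is the concentration giving 50% inhibition.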

Escherichia coli [20] = experiment: In vitro antibacterial activity against Escherichia coli UB1005 (nalidixic acid-resistant strain); type: functional; in short: as §6
[21] = Stability in pH 7.4 phosphate buffer at 37 degree C; type: physicochemical; in short: as §1
Staphylococcus aureus [22] = experiment: as §11; type: functional; in short: as §6; remark: listed apart in the source
Clostridioides difficile [23] = experiment: In vitro antibacterial activity against Clostridium difficile 651; type: functional
Hathewaya histolytica = experiment: In vitro antibacterial activity against clostridium histolyticum 503-86; type: functional; in short: as §5
Pseudomonas aeruginosa [24] = experiment: In vitro antibacterial activity against Pseudomonas aeruginosa 18SH (constitutive beta-lactamase producer); type: functional; in short: as §6
Proteus mirabilis [25] = experiment: as §7; type: functional; remark: listed apart in the source
In short: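 MIC by agar dilution on Mueller-Hinton agar containing 3% agar. Compounds were serially 2-fold diluted in water, final 128 to 0.0156 μg/mL in agar. Inoculum: overnight broth culture diluted 100-fold, applied with a Steers replicator.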

Pseudomonas aeruginosa [26] = experiment: as §9
Pseudomonas aeruginosa [27] = experiment: microbe, parasite or virus in culture
Bacteroides fragilis [28] = experiment: In vitro antibacterial activity against Bacteroides fragilis S2; type: functional; in short: as §3
Citrobacter freundii [29] = experiment: In vitro antibacterial activity against Citrobacter freundii BS-16 (constitutive beta-lactamase producer); type: functional; in short: as §6
Klebsiella pneumoniae [30] = experiment: In vitro antibacterial activity against Klebsiella pneumoniae A; type: functional; in short: as §6
Serratia marcescens [31] = experiment: In vitro antibacterial activity against Serratia marcescens SM (constitutive beta-lactamase producer); type: functional; in short: as §6
Streptococcus pneumoniae [32] = experiment: In vitro antibacterial activity against Streptococcus pneumoniae 6301; type: functional; in short: as §12
[33] = test system: Bacteroides thetaiotaomicron; experiment: as §2
[34] = test system: Bacteroides thetaiotaomicron; experiment: microbe, parasite or virus in culture

Compound | MIC [2] [mg/L] | MIC (Bacteroides fragilis [3]) [mg/L] | MIC (Clostridium perfringens) [mg/L] | MIC (Bacteroides fragilis [4]) [mg/L] | MIC (Escherichia coli [6]) [mg/L] | MIC (Escherichia coli [7]) [mg/L] | MIC (Enterobacter cloacae) [mg/L] | MIC (Klebsiella pneumoniae [8]) [mg/L] | MIC (Proteus mirabilis [9]) [mg/L] | MIC (Pseudomonas aeruginosa [10]) [mg/L] | MIC (Pseudomonas aeruginosa [11]) [mg/L] | MIC (Proteus vulgaris) [mg/L] | MIC (Staphylococcus aureus [12]) [mg/L] | MIC (Staphylococcus aureus [13]) [mg/L] | MIC (Streptococcus pyogenes) [mg/L] | MIC (Serratia marcescens [14]) [mg/L] | MIC (Staphylococcus aureus [15]) [mg/L] | MIC (Streptococcus pneumoniae [16]) [mg/L] | MIC (Citrobacter freundii [17]) [mg/L] | MIC (Clostridioides difficile [18]) [mg/L] | further results
C[C@@H](O)[C@H]1C(=O)N2C(C(=O)[O-])=C(COC(=O)c3cn(CCF)c4c(F)c(N5CCN(C)CC5)c(F)cc4c3=O)C[C@H]12.[Na+] | 4 | 1 | < 0.125 | < 0.125 | 0.125 | 0.125 | 0.125 | 0.25 | 1 | 2 | 4 | 0.25 | 1 | 1 | 0.0157 | 0.25 | 0.125 | 0.0157 | 0.25 | 4 | half-life [1]: 11 h; MIC (Escherichia coli [5]): 0.12 mg/L; IC50 (Escherichia coli [19]): 10 mg/L; MIC (Escherichia coli [20]): 1 mg/L
C[C@@H](O)[C@H]1C(=O)N2C(C(=O)[O-])=C(CO)[C@H](C)[C@H]12.[K+] |  |  |  |  | 0.5 | 0.5 | 0.5 | 0.5 | 1 | 16 | 32 | 0.5 | 32 | 32 | 0.0625 | 1 | 0.125 | 0.0625 | 0.5 |  | 
O=C([O-])C1=C(COC(=O)N2CCN(c3cc4c(cc3F)c(=O)c(C(=O)O)cn4C3CC3)CC2)SC2CC(=O)N12.[Na+] (stereo not given) |  |  |  |  | 0.25 | 0.125 | 0.125 | 0.25 | 1 | 4 | 16 | 0.25 | 1 |  | 0.125 | 0.25 | 1 | 0.125 | 0.25 |  | half-life [21]: 16 h; MIC (Escherichia coli [5]): 0.25 mg/L; MIC (Staphylococcus aureus [22]): 2 mg/L; IC50 (Escherichia coli [19]): 2 mg/L; MIC (Escherichia coli [20]): 2 mg/L
CN1CCN(c2c(F)cc3c(=O)c(C(=O)O)cn(CCF)c3c2F)CC1 [FLEROXACIN] | 64 (≈ 173 µM) | 64 (≈ 173 µM) | 0.5 (≈ 1.35 µM) | 8 (≈ 21.7 µM) | 0.0313 (≈ 0.0847 µM) | 0.0625 (≈ 0.169 µM) | 0.0313 (≈ 0.0847 µM) | 0.0625 (≈ 0.169 µM) | 0.25 (≈ 0.677 µM) | 1 (≈ 2.71 µM) | 2 (≈ 5.42 µM) | 0.0625 (≈ 0.169 µM) | 0.5 (≈ 1.35 µM) | 0.5 (≈ 1.35 µM) | 2 (≈ 5.42 µM) | 0.0625 (≈ 0.169 µM) | 0.25 (≈ 0.677 µM) | 4 (≈ 10.8 µM) | 0.125 (≈ 0.338 µM) | 16 (≈ 43.3 µM) | MIC (Clostridioides difficile [23]): 16 mg/L (≈ 43.3 µM); MIC (Hathewaya histolytica): 0.25 mg/L (≈ 0.677 µM); MIC (Escherichia coli [5]): 0.03 mg/L (≈ 0.0812 µM); IC50 (Escherichia coli [19]): 1 mg/L (≈ 2.71 µM); MIC (Escherichia coli [20]): 0.5 mg/L (≈ 1.35 µM)
C[C@@H](O)[C@H]1C(=O)N2C(C(=O)[O-])=C(COC(=O)N3CCN(c4cc5c(cc4F)c(=O)c(C(=O)O)cn5C4CC4)CC3)[C@H](C)[C@H]12.[K+] | 16 | 4 | < 0.125 | 1 | < 0.0156 | 0.0313 | 0.0313 | 0.0625 | 0.125 |  | 0.5 | 0.0313 | 0.5 | 0.5 | 0.0313 | 0.0625 | 0.125 | 0.0313 | 0.0625 | 1 | half-life [21]: 5 h; MIC (Clostridioides difficile [23]): 4 mg/L; MIC (Hathewaya histolytica): < 0.125 mg/L; MIC (Pseudomonas aeruginosa [24]): 0.5 mg/L
C[C@@H](O)[C@H]1C(=O)N2C(C(=O)O)=C(SCCNC=N)C[C@H]12.O | > 128 | 2 | < 0.125 | < 0.125 | 0.125 | 0.25 | 0.25 | 0.125 |  |  |  | 1 | 32 | 64 | < 0.0156 | 0.25 | < 0.0156 | < 0.0156 | 2 | 4 | MIC (Clostridioides difficile [23]): 4 mg/L; MIC (Hathewaya histolytica): < 0.125 mg/L; MIC (Proteus mirabilis [25]): 2 mg/L; MIC (Pseudomonas aeruginosa [26]): 1 mg/L; MIC (Pseudomonas aeruginosa [27]): 2 mg/L
O=C(O)c1cn(C2CC2)c2cc(N3CCNCC3)c(F)cc2c1=O [CIPROFLOXACIN] |  |  |  |  |  | 0.0156 (≈ 0.0471 µM) |  |  | 0.0625 (≈ 0.189 µM) |  |  |  | 0.5 (≈ 1.51 µM) |  | 0.5 (≈ 1.51 µM) |  |  |  |  |  | MIC (Bacteroides fragilis [28]): 4 mg/L (≈ 12.1 µM); MIC (Citrobacter freundii [29]): 0.0313 mg/L (≈ 0.0945 µM); MIC (Klebsiella pneumoniae [30]): 0.25 mg/L (≈ 0.754 µM); MIC (Staphylococcus aureus [22]): 0.25 mg/L (≈ 0.754 µM); MIC (Serratia marcescens [31]): 0.0313 mg/L (≈ 0.0945 µM); MIC (Streptococcus pneumoniae [32]): 1 mg/L (≈ 3.02 µM); MIC [33]: > 128 mg/L; MIC [34]: 0.25 mg/L (≈ 0.754 µM)
